These results are taken from ChEMBL document CHEMBL1157100, “The alkyl-connected 2-amino-6-vinylpurine (AVP) crosslinking agent for improved selectivity to the cytosine base in RNA” (Bioorg Med Chem, 2010).

Calls of active or inactive are those of the source. No cut-off for these calls is given here.

What all share (type): nucleic-acid assay
In assay [1] the test system is Nucleic Acid. As to the kind of experiment: Binding affinity to FAM-tagged r-(CAAGCGGAGAAAYUAAUUGCGGGUCGC)-RNA assessed as crosslinking at 10 uM by alkylation method. In a few lines:
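Reactive ODN at 10 µM with 1 µM FAM-labeled target DNA or RNA in 100 mM NaCl, 50 mM MES pH 5 plus RNase OUT, mixed at 0 °C and then incubated at 37 °C. Reactions were stopped at set times with formamide/EDTA/bromophenol blue buffer. Products were resolved on 15% denaturing polyacrylamide gel with 7 M urea, and FAM band intensities were quantified to give crosslinking yield.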

Assay [2] relates to Nucleic Acid. As to the kind of experiment: Binding affinity to r-(CGCUGGGCGUUAAUCAAAGAGGCGAAC)-RNA assessed as melting temperature at 1.5 uM by UV-visible spectrophotometry. In a few lines: (§1)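 Each strand at 1.5 µM: ODN plus complementary 27-mer RNA in 100 mM NaCl, 50 mM MES pH 5. Samples were heated at 85 °C for 10 min and cooled slowly. Melting curves were recorded at 260 nm while warming 20 to 80 °C at 1.0 °C/min to obtain Tm.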

In assay [3] the test system is Nucleic Acid. Nature of the assay: Binding affinity to r-(ACGUGAAUUGUUCAACAGUAUGGGCAU)-RNA assessed as melting temperature at 1.5 uM by UV-visible spectrophotometry. The method, boiled down:
as §1

Turning to `CSCCc1nc(N)nc2c1ncn2[C@H]1C[C@H](OP(=O)(O)OC[C@H]2O[C@@H](n3cnc4c(N)ncnc43)[C@H](O)[C@@H]2OP(=O)(O)OC[C@H]2O[C@@H](n3cc(C)c(=O)[nH]c3=O)C[C@@H]2OP(=O)(O)OC[C@H]2O[C@@H](n3cc(C)c(=O)[nH]c3=O)C[C@@H]2OP(=O)(O)OC[C@H]2O[C@@H](n3cnc4c(N)ncnc43)[C@H](O)[C@@H]2OP(=O)(O)OC[C@H]2O[C@@H](n3cnc4c(N)ncnc43)[C@H](O)[C@@H]2OP(=O)(O)OC[C@H]2O[C@@H](n3ccc(N)nc3=O)[C@H](O)[C@@H]2OP(=O)(O)OC[C@H]2O[C@@H](n3cnc4c(=O)[nH]c(N)nc43)[C@H](O)[C@@H]2OP(=O)(O)OC[C@H]2O[C@@H](n3ccc(N)nc3=O)[C@H](O)[C@@H]2OP(=O)(O)OC[C@H]2O[C@@H](n3ccc(N)nc3=O)[C@H](O)[C@@H]2OP(=O)(O)O)[C@@H](COP(=O)(O)O[C@H]2C[C@H](n3cc(C)c(=O)[nH]c3=O)O[C@@H]2COP(=O)(O)O[C@H]2C[C@H](n3cc(C)c(=O)[nH]c3=O)O[C@@H]2COP(=O)(O)O[C@H]2C[C@H](n3cc(C)c(=O)[nH]c3=O)O[C@@H]2COP(=O)(O)O[C@H]2[C@@H](O)[C@H](n3ccc(N)nc3=O)O[C@@H]2COP(=O)(O)O[C@H]2C[C@H](n3cc(C)c(=O)[nH]c3=O)O[C@@H]2COP(=O)(O)O[C@H]2[C@@H](O)[C@H](n3ccc(N)nc3=O)O[C@@H]2COP(=O)(O)O[C@H]2[C@@H](O)[C@H](n3ccc(N)nc3=O)O[C@@H]2COP(=O)(O)O[C@H]2[C@@H](O)[C@H](n3cnc4c(=O)[nH]c(N)nc43)O[C@@H]2COP(=O)(O)O[C@H]2[C@@H](O)[C@H](n3ccc(N)nc3=O)O[C@@H]2COP(=O)(O)O[C@H]2C[C@H](n3cc(C)c(=O)[nH]c3=O)O[C@@H]2COP(=O)(O)O[C@H]2C[C@H](n3cc(C)c(=O)[nH]c3=O)O[C@@H]2CO)O1`, the outcome in assay [1] was Active. Moreover, the Tm in assay [2] is 49.4 °C. For the compound `CSCCc1nc(N)nc2c1ncn2CC[C@H]1C[C@H](OP(=O)(O)OC[C@H]2O[C@@H](n3cc(C)c(=O)[nH]c3=O)C[C@@H]2OP(=O)(O)OC[C@H]2O[C@@H](n3cc(C)c(=O)[nH]c3=O)C[C@@H]2OP(=O)(O)OC[C@H]2O[C@@H](n3cnc4c(=O)[nH]c(N)nc43)[C@H](O)[C@@H]2OP(=O)(O)OC[C@H]2O[C@@H](n3cnc4c(N)ncnc43)[C@H](O)[C@@H]2OP(=O)(O)OC[C@H]2O[C@@H](n3cnc4c(=O)[nH]c(N)nc43)[C@H](O)[C@@H]2OP(=O)(O)OC[C@H]2O[C@@H](n3ccc(N)nc3=O)[C@H](O)[C@@H]2OP(=O)(O)OC[C@H]2O[C@@H](n3cnc4c(N)ncnc43)[C@H](O)[C@@H]2OP(=O)(O)OC[C@H]2O[C@@H](n3cnc4c(N)ncnc43)[C@H](O)[C@@H]2OP(=O)(O)OC[C@H]2O[C@@H](n3cc(C)c(=O)[nH]c3=O)C[C@@H]2OP(CCC#N)N(C(C)C)C(C)C)[C@@H](COP(=O)(O)O[C@H]2C[C@H](n3cc(C)c(=O)[nH]c3=O)O[C@@H]2COP(=O)(O)O[C@H]2[C@@H](O)[C@H](n3ccc(N)nc3=O)O[C@@H]2COP(=O)(O)O[C@H]2[C@@H](O)[C@H](n3cnc4c(N)ncnc43)O[C@@H]2COP(=O)(O)O[C@H]2C[C@H](n3cc(C)c(=O)[nH]c3=O)O[C@@H]2COP(=O)(O)O[C@H]2[C@@H](O)[C@H](n3cnc4c(N)ncnc43)O[C@@H]2COP(=O)(O)O[C@H]2[C@@H](O)[C@H](n3ccc(N)nc3=O)O[C@@H]2COP(=O)(O)O[C@H]2[C@@H](O)[C@H](n3ccc(N)nc3=O)O[C@@H]2COP(=O)(O)O[C@H]2[C@@H](O)[C@H](n3ccc(N)nc3=O)O[C@@H]2COP(=O)(O)O[C@H]2[C@@H](O)[C@H](n3cnc4c(=O)[nH]c(N)nc43)O[C@@H]2COP(=O)(O)O[C@H]2C[C@H](n3cc(C)c(=O)[nH]c3=O)O[C@@H]2COP(=O)(O)O[C@H]2[C@@H](O)[C@H](n3cnc4c(N)ncnc43)O[C@@H]2CO)O1` (some centres not stated), the result in assay [1] was inactive. In assay [3], the Tm turned out to be 49.7 °C. `Cc1cn([C@H]2C[C@H](OP(CCC#N)N(C(C)C)C(C)C)[C@@H](COP(=O)(O)O[C@H]3[C@@H](O)[C@H](n4cnc5c(N)ncnc54)O[C@@H]3COP(=O)(O)O[C@H]3[C@@H](O)[C@H](n4cnc5c(N)ncnc54)O[C@@H]3COP(=O)(O)O[C@H]3[C@@H](O)[C@H](n4ccc(N)nc4=O)O[C@@H]3COP(=O)(O)O[C@H]3[C@@H](O)[C@H](n4cnc5c(=O)[nH]c(N)nc54)O[C@@H]3COP(=O)(O)O[C@H]3[C@@H](O)[C@H](n4cnc5c(N)ncnc54)O[C@@H]3COP(=O)(O)O[C@H]3[C@@H](O)[C@H](n4cnc5c(=O)[nH]c(N)nc54)O[C@@H]3COP(=O)(O)O[C@H]3C[C@H](n4cc(C)c(=O)[nH]c4=O)O[C@@H]3COP(=O)(O)O[C@H]3C[C@H](n4cc(C)c(=O)[nH]c4=O)O[C@@H]3COP(=O)(O)O[C@H]3[C@@H](O)[C@H](n4cnc5c(=O)[nH]c(N)nc54)O[C@@H]3COP(=O)(O)O[C@H]3C[C@H](n4cc(C)c(=O)[nH]c4=O)O[C@@H]3COP(=O)(O)O[C@H]3[C@@H](O)[C@H](n4ccc(N)nc4=O)O[C@@H]3COP(=O)(O)O[C@H]3[C@@H](O)[C@H](n4cnc5c(N)ncnc54)O[C@@H]3COP(=O)(O)O[C@H]3C[C@H](n4cc(C)c(=O)[nH]c4=O)O[C@@H]3COP(=O)(O)O[C@H]3[C@@H](O)[C@H](n4cnc5c(N)ncnc54)O[C@@H]3COP(=O)(O)O[C@H]3[C@@H](O)[C@H](n4ccc(N)nc4=O)O[C@@H]3COP(=O)(O)O[C@H]3[C@@H](O)[C@H](n4ccc(N)nc4=O)O[C@@H]3COP(=O)(O)O[C@H]3[C@@H](O)[C@H](n4ccc(N)nc4=O)O[C@@H]3COP(=O)(O)O[C@H]3[C@@H](O)[C@H](n4cnc5c(=O)[nH]c(N)nc54)O[C@@H]3COP(=O)(O)O[C@H]3C[C@H](n4cc(C)c(=O)[nH]c4=O)O[C@@H]3COP(=O)(O)O[C@H]3[C@@H](O)[C@H](n4cnc5c(N)ncnc54)O[C@@H]3CO)O2)c(=O)[nH]c1=O` (some centres not stated): the Tm in assay [3] was determined as 64.1 °C.

As for `CSCCc1nc(N)nc2c1ncn2CC[C@H]1C[C@H](OP(=O)(O)OC[C@H]2O[C@@H](n3cnc4c(N)ncnc43)[C@H](O)[C@@H]2OP(=O)(O)OC[C@H]2O[C@@H](n3cc(C)c(=O)[nH]c3=O)C[C@@H]2OP(=O)(O)OC[C@H]2O[C@@H](n3cc(C)c(=O)[nH]c3=O)C[C@@H]2OP(=O)(O)OC[C@H]2O[C@@H](n3cnc4c(N)ncnc43)[C@H](O)[C@@H]2OP(=O)(O)OC[C@H]2O[C@@H](n3cnc4c(N)ncnc43)[C@H](O)[C@@H]2OP(=O)(O)OC[C@H]2O[C@@H](n3ccc(N)nc3=O)[C@H](O)[C@@H]2OP(=O)(O)OC[C@H]2O[C@@H](n3cnc4c(=O)[nH]c(N)nc43)[C@H](O)[C@@H]2OP(=O)(O)OC[C@H]2O[C@@H](n3ccc(N)nc3=O)[C@H](O)[C@@H]2OP(=O)(O)OC[C@H]2O[C@@H](n3ccc(N)nc3=O)[C@H](O)[C@@H]2OP(=O)(O)O)[C@@H](COP(=O)(O)O[C@H]2C[C@H](n3cc(C)c(=O)[nH]c3=O)O[C@@H]2COP(=O)(O)O[C@H]2C[C@H](n3cc(C)c(=O)[nH]c3=O)O[C@@H]2COP(=O)(O)O[C@H]2C[C@H](n3cc(C)c(=O)[nH]c3=O)O[C@@H]2COP(=O)(O)O[C@H]2[C@@H](O)[C@H](n3ccc(N)nc3=O)O[C@@H]2COP(=O)(O)O[C@H]2C[C@H](n3cc(C)c(=O)[nH]c3=O)O[C@@H]2COP(=O)(O)O[C@H]2[C@@H](O)[C@H](n3ccc(N)nc3=O)O[C@@H]2COP(=O)(O)O[C@H]2[C@@H](O)[C@H](n3ccc(N)nc3=O)O[C@@H]2COP(=O)(O)O[C@H]2[C@@H](O)[C@H](n3cnc4c(=O)[nH]c(N)nc43)O[C@@H]2COP(=O)(O)O[C@H]2[C@@H](O)[C@H](n3ccc(N)nc3=O)O[C@@H]2COP(=O)(O)O[C@H]2C[C@H](n3cc(C)c(=O)[nH]c3=O)O[C@@H]2COP(=O)(O)O[C@H]2C[C@H](n3cc(C)c(=O)[nH]c3=O)O[C@@H]2CO)O1`, the result in assay [1] was Active. Moreover, the Tm in assay [2] came out at 50.4 °C.
